Test results reported in ChEMBL document CHEMBL1129987, “Structure-based design of nonpeptidic HIV protease inhibitors: the sulfonamide-substituted cyclooctylpyramones” (J Med Chem, 1997).

Key:
[1] = Median cell culture toxic dose was evaluated against H9 cell line; assay type: ADME, cell-based; conditions: human, H9 cells; read-out: CCTD50
[2] = target: Human immunodeficiency virus type 1 protease (Human immunodeficiency virus 1, UniProt Q72874); assay: Binding affinity against HIV-1 protease
[3] = test system: Human immunodeficiency virus 1; assay: Antiviral activity in HIV-1 infected H9 cells; assay type: functional; conditions: Human immunodeficiency virus 1, H9; read-out: ED50 (the source's name)
Method in brief: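 H9 cells infected with HIV-1 IIIB at MOI about 0.005, spun down (200g, 10 min), resuspended at 8 × 10^5 cells/mL in RPMI Complete and mixed with compound; final DMSO 0.1%, triplicate per concentration. After 5 days at 37 °C in 5% CO2, supernatant p24 antigen was measured by ELISA. ED50 is the drug amount that reduces p24 by 50% versus DMSO drug-free controls.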

Compound | CC50 [1] [µM] | Ki [2] [nM] | EC50 [3] [µM]
Cc1ccc(S(=O)(=O)Nc2cccc(C(c3c(O)c4c(oc3=O)CCCCCC4)C3CC3)c2)cc1 (stereo not given) | > 30 | 3.3 | 3.6
O=c1c2c(oc(O)c1C(c1cccc(NS(=O)(=O)c3cccc4ccccc34)c1)C1CC1)CCCCCC2 (stereo not given) | > 30 | 5.5 | 3.6
CC(C)CC(c1cccc(NS(=O)(=O)c2cccc3cccnc23)c1)c1c(O)c2c(oc1=O)CCCCCC2 (stereo not given) | > 30 | 3.3 | > 10
O=c1c2c(oc(O)c1C(c1cccc(NS(=O)(=O)c3ccc(C(F)(F)F)c(C(F)(F)F)c3)c1)C1CC1)CCCCCC2 (stereo not given) | > 30 | 47 | –
Nc1cccc(S(=O)(=O)Nc2cccc(C(c3c(O)c4c(oc3=O)CCCCCC4)C3CC3)c2)c1 (stereo not given) | > 30 | 2.3 | 6.3
O=c1c2c(oc(O)c1C(c1cccc(NS(=O)(=O)c3ccc(Cl)c(Cl)c3Cl)c1)C1CC1)CCCCCC2 (stereo not given) | > 30 | 8.8 | 4.1
Cn1cnc(S(=O)(=O)Nc2cccc([C@H](c3c(O)c4c(oc3=O)CCCCCC4)C3CC3)c2)c1 | > 30 | 0.08 | –
CCCC(c1cccc(NS(=O)(=O)c2cn(C)cn2)c1)c1c(O)c2c(oc1=O)CCCCCC2 (stereo not given) | > 30 | 0.1 | 2.5
CCCCC(c1cccc(NS(=O)(=O)c2ccc(C#N)cc2)c1)c1c(O)c2c(oc1=O)CCCCCC2 (stereo not given) | > 30 | 2.1 | 7.6
CC(C)CC(c1cccc(NS(=O)(=O)c2cccnc2)c1)c1c(O)c2c(oc1=O)CCCCCC2 (stereo not given) | > 30 | 9.3 | > 10
CCCc1ccc(S(=O)(=O)Nc2cccc(C(c3c(O)c4c(oc3=O)CCCCCC4)C3CC3)c2)cc1 (stereo not given) | > 30 | 11 | –
Cc1cccc(S(=O)(=O)Nc2cccc(C(c3c(O)c4c(oc3=O)CCCCCC4)C3CC3)c2)c1 (stereo not given) | > 30 | 5.3 | 4
O=c1c2c(oc(O)c1C(c1cccc(NS(=O)(=O)c3ccc(Cl)c(Cl)c3)c1)C1CC1)CCCCCC2 (stereo not given) | > 30 | 4.1 | 3.4
O=c1c2c(oc(O)c1C(c1cccc(NS(=O)(=O)c3cccs3)c1)C1CC1)CCCCCC2 (stereo not given) | > 30 | 6.3 | > 10
CCC(c1ccccc1)c1c(O)c2ccccc2oc1=O (stereo not given) [PHENPROCOUMON] | – | 0.8 | –
CCCCOc1ccc(S(=O)(=O)Nc2cccc(C(c3c(O)c4c(oc3=O)CCCCCC4)C3CC3)c2)cc1 (stereo not given) | > 30 | 18 | –
O=c1c2c(oc(O)c1C(c1cccc(NS(=O)(=O)c3cnccn3)c1)C1CC1)CCCCCC2 (stereo not given) | > 30 | 0.2 | 2
O=c1c2c(oc(O)c1C(c1cccc(NS(=O)(=O)c3cc(Cl)ccc3Cl)c1)C1CC1)CCCCCC2 (stereo not given) | > 30 | 74 | –
O=c1c2c(oc(O)c1[C@H](c1cccc(NS(=O)(=O)c3ccccc3)c1)C1CC1)CCCCCC2 | > 30 | – | 2.6
CC(C)C(c1cccc(NS(=O)(=O)c2cccc3cccnc23)c1)c1c(O)c2c(oc1=O)CCCCCC2 (stereo not given) | > 30 | 4.2 | > 10

Compound | CC50 [1] [µM] | Ki [2] [nM] | EC50 [3] [µM]
O=c1c2c(oc(O)c1C(c1cccc(NS(=O)(=O)c3cccc(C(F)(F)F)c3)c1)C1CC1)CCCCCC2 (stereo not given) | > 30 | 3 | 3.8
O=c1c2c(oc(O)c1C(c1cccc(NS(=O)(=O)c3ccc4ccccc4c3)c1)C1CC1)CCCCCC2 (stereo not given) | > 30 | 4.1 | 3.4
CN(C)c1ccc(S(=O)(=O)Nc2cccc(C(c3c(O)c4c(oc3=O)CCCCCC4)C3CC3)c2)cc1 (stereo not given) | > 30 | 2.8 | 8.7
CC(C)C(c1cccc(NS(=O)(=O)c2cn(C)cn2)c1)c1c(O)c2c(oc1=O)CCCCCC2 (stereo not given) | > 30 | 0.5 | 2.5
O=c1c2c(oc(O)c1C(c1cccc(NS(=O)(=O)c3ccc([N+](=O)[O-])cc3)c1)C1CC1)CCCCCC2 (stereo not given) | > 30 | 2.7 | 3.1
COc1ccc(S(=O)(=O)Nc2cccc(C(c3c(O)c4c(oc3=O)CCCCCC4)C3CC3)c2)cc1 (stereo not given) | > 30 | 3.9 | 4.5
[N-]=[N+]=Nc1ccc(S(=O)(=O)Nc2cccc(C(c3c(O)oc4c(c3=O)CCCCCC4)C3CC3)c2)cc1 (stereo not given) | > 30 | 2.6 | 1.7
O=c1c2c(oc(O)c1C(c1cccc(NS(=O)(=O)c3cccc(Cl)c3Cl)c1)C1CC1)CCCCCC2 (stereo not given) | > 30 | 7.6 | > 3
CC(C)S(=O)(=O)Nc1cccc(C(c2c(O)c3c(oc2=O)CCCCCC3)C2CC2)c1 (stereo not given) | – | 33 | –
CCCC(c1cccc(NS(=O)(=O)c2ccc(Cl)cc2)c1)c1c(O)c2c(oc1=O)CCCCCC2 (stereo not given) | > 30 | 4 | > 10
Nc1ccc(S(=O)(=O)Nc2cccc(C(c3c(O)c4c(oc3=O)CCCCCC4)C3CC3)c2)cc1 (stereo not given) | > 30 | 6.9 | –
CC(C)C(c1cccc(NS(=O)(=O)c2cccnc2)c1)c1c(O)c2c(oc1=O)CCCCCC2 (stereo not given) | > 30 | – | > 10
O=c1c2c(oc(O)c1C(c1cccc(NS(=O)(=O)c3ccccc3)c1)C1CC1)CCCCCC2 (stereo not given) | > 30 | – | 5.5
O=c1c2c(oc(O)c1C(c1cccc(S(=O)(=O)Nc3ccccc3)c1)C1CC1)CCCCCC2 (stereo not given) | – | 36 | –
CCCCS(=O)(=O)Nc1cccc(C(c2c(O)c3c(oc2=O)CCCCCC3)C2CC2)c1 (stereo not given) | – | 4.6 | –
O=c1c2c(oc(O)c1C(c1cccc(NS(=O)(=O)Cc3ccccc3)c1)C1CC1)CCCCCC2 (stereo not given) | – | 13 | –
CCS(=O)(=O)Nc1cccc(C(c2c(O)c3c(oc2=O)CCCCC3)C2CC2)c1 (stereo not given) | – | 63 | –
CC(C)(C)OC(=O)NCCC(=O)Nc1cccc(C(c2c(O)c3c(oc2=O)CCCCCC3)C2CC2)c1 (stereo not given) | – | – | 33
O=c1c2c(oc(O)c1C(c1cccc(NS(=O)(=O)c3c(Cl)cccc3Cl)c1)C1CC1)CCCCCC2 (stereo not given) | > 30 | > 200 | –
CCc1ccc(S(=O)(=O)Nc2cccc(C(c3c(O)c4c(oc3=O)CCCCCC4)C3CC3)c2)cc1 (stereo not given) | > 30 | 5 | –

Compound | CC50 [1] [µM] | Ki [2] [nM] | EC50 [3] [µM]
O=c1c2c(oc(O)c1C(c1cccc(NS(=O)(=O)c3ccccc3C(F)(F)F)c1)C1CC1)CCCCCC2 (stereo not given) | > 30 | 21 | –
C=CS(=O)(=O)Nc1cccc(C(c2c(O)oc3c(c2=O)CCCCCC3)C2CC2)c1 (stereo not given) | – | 18 | –
O=c1c2c(oc(O)c1[C@@H](c1cccc(NS(=O)(=O)c3ccccc3)c1)C1CC1)CCCCCC2 | > 30 | – | > 10
Cc1ccccc1S(=O)(=O)Nc1cccc(C(c2c(O)c3c(oc2=O)CCCCCC3)C2CC2)c1 (stereo not given) | > 30 | 9.3 | –
O=c1c2c(oc(O)c1C(c1cccc(NS(=O)(=O)CCc3ccccc3)c1)C1CC1)CCCCCC2 (stereo not given) | – | 3.9 | –
CCS(=O)(=O)Nc1cccc(C(c2c(O)c3c(oc2=O)CCCCCC3)C2CC2)c1 (stereo not given) | – | 10 | –
CS(=O)(=O)Nc1cccc(C(c2c(O)c3c(oc2=O)CCCCC3)C2CC2)c1 (stereo not given) | – | 120 | –
O=c1c2c(oc(O)c1C(c1cccc(NS(=O)(=O)/C=C/c3ccccc3)c1)C1CC1)CCCCCC2 (stereo not given) | – | 3 | –
C=CS(=O)(=O)Nc1cccc(C(c2c(O)oc3c(c2=O)CCCCC3)C2CC2)c1 (stereo not given) | – | > 200 | –
O=c1c2c(oc(O)c1C(c1cccc(NS(=O)(=O)c3ccc(Cl)cc3Cl)c1)C1CC1)CCCCCC2 (stereo not given) | > 30 | 6.2 | –
O=c1c2c(oc(O)c1C(c1ccccc1)C1CC1)CCCCCC2 (stereo not given) | – | 15 | –
O=c1c2c(oc(O)c1C(c1cccc(NS(=O)(=O)c3ccccc3Cl)c1)C1CC1)CCCCCC2 (stereo not given) | > 30 | 9.3 | –
O=c1c2c(oc(O)c1C(c1cccc(NS(=O)(=O)C3CCCCC3)c1)C1CC1)CCCCCC2 (stereo not given) | – | 3.6 | –
CS(=O)(=O)Nc1cccc(C(c2c(O)c3c(oc2=O)CCCCCC3)C2CC2)c1 (stereo not given) | – | 11 | –
Cc1cccc(C)c1S(=O)(=O)Nc1cccc(C(c2c(O)c3c(oc2=O)CCCCCC3)C2CC2)c1 (stereo not given) | > 30 | > 200 | –
CC(C)c1ccc(S(=O)(=O)Nc2cccc(C(c3c(O)c4c(oc3=O)CCCCCC4)C3CC3)c2)cc1 (stereo not given) | > 30 | 13 | –
CCCCCCCCS(=O)(=O)Nc1cccc(C(c2c(O)c3c(oc2=O)CCCCCC3)C2CC2)c1 (stereo not given) | – | 6 | –
CCCS(=O)(=O)Nc1cccc(C(c2c(O)c3c(oc2=O)CCCCCC3)C2CC2)c1 (stereo not given) | – | 4 | –
